# Runt-SMMHC FRET – inhibitors of RUNX1 Runt–CBFb-SMMHC binding, primary screen, biochemical, FRET, Cerulean-Runt, Venus-CBFb-SMMHC, uHTS | Runt-related transcription factor 1 (Homo sapiens) + Core-binding factor subunit beta … | Cerulean-Runt/Venus-CBFb-SMMHC FRET ratio 530/480, 1 h | inhibition, % at 20 µM | actives 0.74% (n = 220,000) | AID 1434, 2008;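 active = mean inhibition across duplicate retests at 20 µM reaching about 50%, limit read from the data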;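 note: 0% = DMSO wells and 100% = wells with excess untagged CBFb-SMMHC; inhibitors lower the FRET ratio by blocking Runt binding to CBFb-SMMHC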
# TbHK1 inh – Trypanosoma brucei hexokinase 1 inhibitors, primary screen, biochemical, G6PDH-coupled NADH absorbance, MLSCN library | hexokinase 1 [Trypanosoma brucei] | recombinant TbHK1, G6PDH-coupled NADH A340 | inhibition, % at 10 µM | actives 0.11% (n = 220,000) | AID 1430, 2008;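 active = inhibition of 50% or more in the single-dose primary screen; inactive = inhibition below 50%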
# Runt-CBFb FRET – inhibitors of RUNX1 Runt–CBFb binding, primary screen, biochemical, FRET, Cerulean-Runt, Venus-CBFb, uHTS | actives 0.46% (n = 220,000) | Cerulean-Runt/Venus-CBFb FRET ratio 530/480, 1 h | inhibition, % at 20 µM;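 active = inhibition over about 50% at 20 µM in the single-dose screen, limit read from the data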;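 note: 0% = DMSO wells and 100% = excess unlabeled CBFb competitor control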
#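 Assay system: Cerulean-tagged RUNX1 Runt domain (FRET donor) fusion protein / Amount: 100 nM each of Venus-CBFb and Cerulean-Runt domain / Medium: Tris buffer pH 7.5 with salts and BSA / Also added: Venus-CBFb 100 nM / Schedule: 1 h complex formation plus 1 h compound treatment, room temperature / Signal: FRET fluorescence / Read-out: loss of energy transfer signal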
# RanGTP-Imp inh – inhibitors of RanGTP-importin-beta interaction, primary screen, biochemical, FRET, CFP-Ran, YFP-importin-beta, homogeneous. Ran GTPase (GTP-bound) - importin-beta complex. cell-free CFP-Ran/YFP-importin-beta FRET ratio. inhibition, % (no concentration beside the values). actives 1.1% (n = 300,000). AID 2216, 2009;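 active = more than half of the replicate wells show a fall in the fluorescence ratio signal beyond about 16%, limit read from the data, passing the limit was not always enough; inconclusive = exactly half of the replicate wells pass the set limit; inactive = fewer than half of replicates pass the limit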;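 note: 0% = DMSO wells and 100% = Ran loaded with GDP instead of GTP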
# Hck Nef HTS – inhibitors of Nef-activated human Hck kinase, primary screen, biochemical, Z-Lyte FRET, 384-well, Hck-YEEI | Tyrosine-protein kinase HCK (Homo sapiens), P08631 | Recombinant Hck-YEEI plus Nef, Z-Lyte FRET kinase assay | inhibition, % at 20 µM | actives 0.68% (n = 220,000) | AID 463187, 2010;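 active = Hck-Nef kinase inhibition above about 50%, limit read from the data; inactive = inhibition below that limit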;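 note: 0% = DMSO with Hck plus Nef and 100% = Hck alone without Nef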
# Target sequence (P08631 whole entry, looked up): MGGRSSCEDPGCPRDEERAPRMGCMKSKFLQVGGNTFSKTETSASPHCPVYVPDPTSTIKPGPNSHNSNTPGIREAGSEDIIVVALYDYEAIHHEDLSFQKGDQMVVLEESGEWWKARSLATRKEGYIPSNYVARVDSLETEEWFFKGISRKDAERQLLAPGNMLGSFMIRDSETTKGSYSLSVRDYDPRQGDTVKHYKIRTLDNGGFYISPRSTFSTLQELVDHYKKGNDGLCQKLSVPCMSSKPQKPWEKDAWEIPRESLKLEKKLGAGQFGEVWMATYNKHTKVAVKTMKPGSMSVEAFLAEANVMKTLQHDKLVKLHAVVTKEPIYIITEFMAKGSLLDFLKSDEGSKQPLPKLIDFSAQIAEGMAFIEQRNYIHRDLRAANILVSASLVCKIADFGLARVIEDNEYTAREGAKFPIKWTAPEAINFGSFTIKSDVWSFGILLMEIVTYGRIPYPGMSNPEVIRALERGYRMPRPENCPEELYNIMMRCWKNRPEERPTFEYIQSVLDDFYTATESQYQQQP
# Hck Nef conf – retest of Hck:Nef kinase inhibitor hits, confirmation, biochemical, Z-Lyte FRET, 384-well, p-Tyr peptide counterscreen. calls only at 10 µM. shares compounds with Hck Nef HTS. actives 28% (n = 1,300). Recombinant Hck-YEEI:Nef, Z-Lyte FRET kinase assay;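 active = average inhibition of at least 50%, with Z-scores no higher than 3 in both the phospho-tyrosine peptide and fluorescence counterscreens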
# Numbers without * were called inactive; i = inactive; ? = inconclusive; nt = no result given; + = active, no number. Compounds with a hit are over-represented: about 1.9% of the library has one in this group of screens.
SMILES,Runt-SMMHC FRET,TbHK1 inh,Runt-CBFb FRET,RanGTP-Imp inh,Hck Nef HTS,Hck Nef conf
Cc1cc(C=C2C(=O)NC(=S)NC2=O)c(C)n1C1CCCC1,9,3,15,2,71*,i
COCCNC(=O)c1c(N)n(CCC(C)C)c2nc3ccccc3nc12,59*,-27,43,82*,64*,i
Cc1c(C(=O)Nc2ccccc2)cc(-c2ccccc2)n1CCCN1CCOCC1,-1,-1,0,5,-4,nt
COc1cc(N2CCOCC2)ccc1C=C1C(=O)NC(=O)NC1=O,-6,-31,1,4,0,nt
Cc1ccc(N2C(=O)/C(=C/c3ccc(CN(CCC#N)S(C)(=O)=O)o3)C(=O)NC2=S)cc1C,-1,8,8,-2,13,nt
C/C(CC(c1ccccc1)c1c(O)c2ccccc2oc1=O)=N\Nc1ccc([N+](=O)[O-])cc1[N+](=O)[O-] (stereo unspecified),-2,-31,-2,-1,22,nt
Cc1ccccc1-[n+]1c(-c2ccccc2)cc(-c2ccccc2)cc1-c1ccccc1,nt,nt,nt,0,nt,nt
O=C1NC(=O)N(c2ccc(Cl)cc2)C(=O)/C1=C\c1ccc(Sc2nc3ccccc3[nH]2)o1,1,19,13,5,57*,i
CN(C)c1ccc(/C=C/C=C2/C(=O)NC(=O)N(c3ccccc3)C2=O)cc1,14,3,16,6,57*,i
CN1C(=O)C(=Cc2coc3ccccc3c2=O)C(=O)N(C)C1=O,-1,-17,0,-2,81*,+
CN1CCN(/N=C/c2c(O)n(Cc3ccc(F)cc3)c(=O)[nH]c2=O)CC1,1,-11,3,2,18,nt
N#CC(C#N)=NNc1ccc(S(N)(=O)=O)cc1,2,-20,-4,-5,52*,+
COc1cc(/C=C2\C(=O)NC(=O)N(c3ccccc3)C2=O)c([N+](=O)[O-])cc1OC,-10,-11,16,nt,33,nt
COc1cccc(CC(=O)N(C)C2CCCN(Cc3ccccc3F)C2)c1 (stereo unspecified),nt,nt,nt,3,nt,nt
CCCCC(=O)N/N=C/c1c(O)n(CCc2ccc(OC)c(OC)c2)c(=O)[nH]c1=O,4,-9,-3,-1,78*,i
C=CCNC(=O)c1c(N)n(CCN2CCOCC2)c2nc3ccccc3nc12,44,-18,81*,80*,50*,nt
CN1C(=O)NC(=O)/C(=C\C=C\c2ccccc2[N+](=O)[O-])C1=O,26,-1,15,nt,93*,i
C=CCN1C(=O)NC(=O)/C(=C/C=C/c2ccccc2)C1=O,34,5,25,3,51*,i
Cc1nn(Cc2ccccc2)c(C)c1C(=O)OCC(=O)NCc1ccco1,-2,-11,2,3,3,nt
O=C1NC(=O)N(c2ccccc2)C(=O)/C1=C/C=C/c1ccco1,-30,1,3,0,29,nt
CCC1=Nc2cc(C(=O)N3CCC4(CC3)OCCO4)ccc2Sc2ccc(C)cc21,nt,nt,nt,0,nt,nt
O=C1NC(=O)C(=Cc2ccc(OCCOc3ccc([N+](=O)[O-])cc3)cc2)C(=O)N1,-4,-14,6,1,63*,i
O=C1NC(=O)C(=Cc2coc3ccc(O)cc3c2=O)C(=O)N1,-9,-27,7,-2,78*,+
O=C1NC(=O)N(CCc2ccc(F)cc2)C(=O)/C1=C\C=C\c1ccccc1,4,-13,5,nt,27,nt
COc1ccc(Cn2c(N)c(C(=O)NCc3ccco3)c3nc4ccccc4nc32)cc1OC,57*,-13,17,nt,62*,i
SMILES,Runt-SMMHC FRET,TbHK1 inh,Runt-CBFb FRET,RanGTP-Imp inh,Hck Nef HTS,Hck Nef conf
COc1ccc(-c2nn(CCC#N)cc2C(=O)Nc2ccc(C(C)=O)cc2)cc1[N+](=O)[O-],nt,nt,nt,3,nt,nt
Nc1c(C(=O)NCC2CCCO2)c2nc3ccccc3nc2n1Cc1ccco1 (stereo unspecified),81*,-21,36,64*,60*,nt
CNC(=O)Oc1ccc(N(C)C)cc1C(C)C,-2,-5,12,3,8,nt
O=C1NC(=S)N(c2ccc(F)cc2)C(=O)/C1=C/c1ccco1,nt,nt,nt,-3,nt,nt
O=C1NC(=O)N(Cc2ccccc2)C(=O)/C1=C\C=C\c1ccco1,13,2,14,?,59*,i
Cc1ccc(Cn2nc(C(=O)Nc3ccc(Br)cc3)cc2C)cc1,nt,nt,nt,1,nt,nt
O=C(NCc1cccnc1)Nc1ccc([N+](=O)[O-])cc1,nt,nt,nt,0,nt,nt
Cc1ccc(N2C(=O)NC(=O)/C(=C\C=C\c3ccco3)C2=O)cc1C,-36,33,7,-7,68*,i
CCNC(=S)N1CCn2cccc2C1c1cccnc1 (stereo unspecified),-5,3,-3,-1,16,nt
CC(C)c1ccc(-n2c(O)c(C=NC(CCS(C)=O)C(=O)O)c(=O)[nH]c2=S)cc1 (stereo unspecified),1,-102,1,2,-5,nt
O=C1NC(=O)C(=Cc2cccc(OCCOc3ccccc3)c2)C(=O)N1,nt,nt,nt,0,nt,nt
FC(F)(F)c1ccccc1N1CC1c1ccncc1 (stereo unspecified),nt,nt,nt,3,nt,nt
Cc1cccc(N2C(=O)/C(=C/c3ccc(CN(CCC#N)S(C)(=O)=O)o3)C(=O)NC2=S)c1,-2,-3,8,-2,53*,i
CN1C(=O)C(=Cc2ccc(Sc3ccccc3)o2)C(=O)N(C)C1=O,7,-1,7,nt,70*,i
Cc1ccc2c(c1)=NC(=O)/C(=C/c1c(O)[nH]c(=O)[nH]c1=O)C=2,-2,-28,26,-3,65*,+
O=C1NC(=S)N(c2ccc(F)cc2)C(=O)/C1=C\c1ccoc1,5,30,11,nt,79*,+
CN1C(=O)/C(=C/C=C/c2ccco2)C(=O)NC1=S,8,0,18,-5,54*,i
O=c1oc2ccccc2c(O)c1C(c1ccc([N+](=O)[O-])cc1)c1c(O)c2ccccc2oc1=O,10,-1,16,-2,73*,+
CC(=NCc1ccco1)c1c(O)n(-c2ccc(C)cc2)c(=O)[nH]c1=O,4,-8,-2,8,16,nt
CC1CCN(S(=O)(=O)c2ccc(NN=C(C#N)C#N)cc2)CC1,-5,-9,-2,nt,0,nt

# Screens from PubChem.
